Results on 12 compounds are retold here after ChEMBL document CHEMBL3813596, “Conformational Constraint of the Glycerol Moiety of Lysophosphatidylserine Affords Compounds with Receptor Subtype Selectivity” (J Med Chem, 2016).

Structures are written as SMILES. Active and inactive are the calls of the source. The calls are words filed in the database; no cut-off is given here. Some results are limits rather than exact numbers.

Assay [1] has as its target Probable G-protein coupled receptor 34 (Mus musculus, UniProt Q9R1K6). Description: (§1) Agonist activity at mouse GPR34 expressed in HEK293A cells cotransfected with chimeric Galphaq/il after 1.5 hrs by alkaline phosphatase tagged-TGFalpha shedding assay. Format: cell-based, HEK293-A.
The target in assay [2] is Putative P2Y purinoceptor 10 (Mus musculus) (UniProt Q8BFU7). Description: Intrinsic activity at mouse P2Y10 receptor expressed in HEK293A cells after 1.5 hrs by alkaline phosphatase tagged-TGFalpha shedding assay relative to diF-C3-ph-o-O-C11. The format is cell-based. Particulars: HEK293-A. The method, boiled down:
(§2)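 It is a dimensionless estimate of agonist activity. The GPR34 assay used HEK293A cells with chimeric Gαq/i1 and a 1.5 h incubation; the P2Y10 assay used HEK293A cells.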

The target is the same in assay [3]. Description: Agonist activity at mouse P2Y10 receptor expressed in rat McA-RH7777 cells assessed as induction of actin stress fiber formation at 100 nM after 30 mins by Alexa fluor 594-labelled phalloidin/DAPI staining based fluorescence microscopy. The format is cell-based. The method, boiled down: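 McA-RH7777 rat hepatoma cells stably expressing mouse P2Y10, or mock-infected, seeded on collagen I at 2.5 × 10^4 cells/well, grown 24 h in 10% FBS DMEM. Serum-starved 1 h in 0.01% BSA DMEM, stimulated 30 min. Fixed in 4% paraformaldehyde, Triton X-100 permeabilised, stained 1 h with Alexa 594-phalloidin (1.5 μg/mL) and DAPI (1 μg/mL). Scored by fluorescence imaging.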

For assay [4] the target is unchanged. Description: (§3) Agonist activity at mouse P2Y10 receptor expressed in HEK293A cells after 1.5 hrs by alkaline phosphatase tagged-TGFalpha shedding assay. Format: cell-based. Particulars: HEK293-A. The method, boiled down: (§4)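 Transient transfection of HEK293 cells with AP-TGFα plus the mouse receptor. For GPR34, HEK293A cells also got a chimeric Gαq/i1 subunit; P2Y10 was run in HEK293A and GPR174 in HEK293FT. Cells were seeded 24 h post-transfection in 5 mM HEPES (pH 7.4) HBSS onto serial 3.2-fold compound dilutions (top final 32 μM or lower, limited by mock-cell signal). Ki16425 was present, and incubation ran 1.5 h.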

For assay [5], the target named is Putative P2Y purinoceptor 10 (Mus musculus, UniProt Q8BFU7). The assay is described as §3. The format is cell-based, HEK293-A. The method, boiled down:
as §4

The target of assay [6] is Probable G-protein coupled receptor 34 (Mus musculus) (UniProt Q9R1K6). The description is as §1. The format is cell-based. Particulars: HEK293-A.
Assay [7] has the same target. Description: Intrinsic activity at mouse GPR34 expressed in HEK293A cells cotransfected with chimeric Galphaq/il after 1.5 hrs by alkaline phosphatase tagged-TGFalpha shedding assay relative to O-(Hydroxy(((2R,3R)-2-(((3-(2-((3-phenoxybenzyl)oxy)phenyl)-propanoyl)oxy)methyl)tetrahydro-2H-pyran-3-yl)oxy)phosphoryl)-L-serine. Format: cell-based. Particulars: HEK293-A. The essentials: as §2

Assay [8] has the same target. Description: Agonist activity at mouse GPR34 expressed in HEK293A cells cotransfected with chimeric Galphaq/il assessed as increase in intracellular calcium levels at 1 uM measured after 35 secs by calcium 5 dye based fluorescence microplate reader method in presence of probenecid. The format is functional, cell-based. Particulars: HEK293-A. The method, boiled down:
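HEK293A cells were transfected with mouse GPR34 and Gαq/i1 plasmids, with empty vector plus Gαq/i1 as mock. After 24 h they were seeded in serum-free DMEM at 5 × 10^5 cells/mL for another 24 h. Cells were loaded with Calcium 5 dye for 1 h with 2.5 mM probenecid and given compound at 1 μM or 100 nM near 35 s. Fluorescence was recorded by plate reader, with SD of triplicates.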

For a further assay, the system named is HEK293-A. Description: Selectivity ratio of EC50 for mouse P2Y10 receptor expressed in HEK293A cells to EC50 for mouse GPR34 expressed in HEK293A cells. The format is cell-based.
Assay [9] deals with Probable G-protein coupled receptor 174 (Mus musculus) (UniProt Q3U507). Description: Agonist activity at mouse GPR174 expressed in HEK293FT cells after 1.5 hrs by alkaline phosphatase tagged-TGFalpha shedding assay. Format: cell-based. The essentials:
as §4

Probable G-protein coupled receptor 34 (Mus musculus), sequence (Q9R1K6 whole entry): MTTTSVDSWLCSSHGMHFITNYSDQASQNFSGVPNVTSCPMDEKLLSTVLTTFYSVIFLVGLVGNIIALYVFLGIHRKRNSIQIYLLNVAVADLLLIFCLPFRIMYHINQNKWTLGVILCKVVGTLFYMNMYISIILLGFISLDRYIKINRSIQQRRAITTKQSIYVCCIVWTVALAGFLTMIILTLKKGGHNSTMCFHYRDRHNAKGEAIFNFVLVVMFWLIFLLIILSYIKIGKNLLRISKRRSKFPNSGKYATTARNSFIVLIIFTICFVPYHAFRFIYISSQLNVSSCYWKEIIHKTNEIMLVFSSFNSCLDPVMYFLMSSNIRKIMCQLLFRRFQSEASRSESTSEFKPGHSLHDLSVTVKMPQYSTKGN
Probable G-protein coupled receptor 34, sequence (Q9R1K6 whole entry): as above
Putative P2Y purinoceptor 10 (Mus musculus), sequence (Q8BFU7 whole entry): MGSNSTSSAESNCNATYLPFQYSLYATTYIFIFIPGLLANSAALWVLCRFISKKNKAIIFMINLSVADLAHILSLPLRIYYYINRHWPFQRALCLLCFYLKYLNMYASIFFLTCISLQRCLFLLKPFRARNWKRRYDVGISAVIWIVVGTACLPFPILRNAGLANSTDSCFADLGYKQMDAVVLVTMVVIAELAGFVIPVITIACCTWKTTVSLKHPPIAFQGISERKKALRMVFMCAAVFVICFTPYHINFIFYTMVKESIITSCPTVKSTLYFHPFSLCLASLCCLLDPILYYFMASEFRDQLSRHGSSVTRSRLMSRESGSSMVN
Putative P2Y purinoceptor 10, sequence (Q8BFU7 whole entry): as above
Probable G-protein coupled receptor 174 (Mus musculus), sequence (Q3U507 whole entry): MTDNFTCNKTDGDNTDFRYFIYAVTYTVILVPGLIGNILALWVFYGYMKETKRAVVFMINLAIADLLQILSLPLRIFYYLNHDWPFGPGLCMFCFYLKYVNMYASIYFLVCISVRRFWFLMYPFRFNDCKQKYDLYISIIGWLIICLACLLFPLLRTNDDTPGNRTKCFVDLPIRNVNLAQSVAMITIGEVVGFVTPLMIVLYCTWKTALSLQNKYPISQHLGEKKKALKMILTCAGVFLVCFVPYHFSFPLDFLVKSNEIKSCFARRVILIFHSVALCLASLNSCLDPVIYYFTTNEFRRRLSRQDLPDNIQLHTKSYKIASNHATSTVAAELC

Turning to `CCCCCCCCCCCOc1ccccc1CCC(=O)OC[C@H]1OCC=C[C@H]1OP(=O)(O)OC[C@H](N)C(=O)O`, the EC50 in assay [1] (read-out: EC50) was 510 nM; in assay [5] (read-out: EC50), 42 nM. Further, the Intrinsic activity in [2] amounted to 0.05. In addition, the result in [3] was Active. The Emax in [4] turned out to be 12.4%.
For `N[C@@H](COP(=O)(O)OC[C@H]1OCCC[C@H]1OC(=O)CCc1ccccc1OCc1cccc(Oc2ccccc2)c1)C(=O)O`, the EC50 in assay [1] (read-out: EC50) was 190 nM; in [5] (read-out: EC50) it was more than 1000 nM. The compound also registered a maximum response (Emax) in assay [6] of 17.7%. Also, the Intrinsic activity result in assay [2] was “inactive”. In addition, the outcome in assay [3] and in [9] was inactive. Moreover, the Intrinsic activity in assay [7] worked out at 0.85. Also, the result in [8] was Active. In addition, the Ratio EC50 with HEK293-A came out at 100. In assay [4], the Emax result is “inactive”.
As to `N[C@@H](COP(=O)(O)OC[C@H]1OCCC[C@H]1OC(=O)CCc1ccccc1OCc1cccc(Oc2ccc(Cl)cc2)c1)C(=O)O`, the EC50 in assay [1] (read-out: EC50) is 120 nM; in assay [5] (read-out: EC50) it was more than 1000 nM. In addition, the Emax in assay [6] was 15.1%. Moreover, in assay [2], the Intrinsic activity result was “inactive”. The Intrinsic activity in assay [7] came out at 1.2. The result in [8] was Active. In assay [4], the Emax entry is “inactive”.
For `Cc1ccc(Oc2cccc(COc3ccccc3CCC(=O)OC[C@H]3OCCC[C@H]3OP(=O)(O)OC[C@H](N)C(=O)O)c2)cc1`, the EC50 in assay [1] (read-out: EC50) was 36 nM; in [5] (read-out: EC50), more than 1000 nM. In addition, in assay [6], the maximal response (Emax) amounted to 15.2%. Moreover, the Intrinsic activity result in [2] was “inactive”. Further, the Intrinsic activity in [7] is 3.6. The outcome in assay [8] was Active. In addition, in assay [4], the Emax entry was “inactive”.
For `N[C@@H](COP(=O)(O)O[C@@H]1CCCO[C@@H]1COC(=O)CCc1ccccc1OCc1cccc(Oc2ccc(Cl)cc2)c1)C(=O)O`, the values for the EC50 in assay [1] (read-out: EC50) and in assay [5] (read-out: EC50) were 37 nM and more than 1000 nM, respectively. In assay [6], this compound had an Emax of 16.6%. The Intrinsic activity result in assay [2] was “inactive”. In assay [7], this compound showed an Intrinsic activity of 3.8. Further, the outcome in assay [8] was Active. In addition, the Emax result in [4] is “inactive”.
On to `CCCCCCCC/C=C\CCCCCCCC(=O)OC[C@@H](O)COP(=O)(O)OC[C@H](N)C(=O)O`, for which the maximal effect (Emax) in [6] is 9.5%; in [4], 12.5%. The Intrinsic activity in assay [2] was determined as 0.073; in [7], 0.33. For the same compound, the result in assay [3] was Active. The EC50 in assay [5] (read-out: EC50) was 25 nM.
As to `CCCCCCCCCCCOc1ccccc1CCC(=O)OCc1cccc(OP(=O)(O)OC[C@H](N)C(=O)O)c1`, the results for the concentration for a half-maximal effect (EC50) result in assay [1] (hek293-a) and in [5] (read-out: EC50) were “Not Active” and 6.7 nM, respectively. Further, the Intrinsic activity in assay [2] was 0.23. The outcome in [3] was Active. This compound gave a maximum response (Emax) in [4] of 10.8%.
For `CCCCCCCCCCCOc1ccccc1CCC(=O)OCc1ccc(OP(=O)(O)OC[C@H](N)C(=O)O)cc1`, in that order: “Not Active”, more than 1000 nM, “inactive”, “inactive” and “inactive”.
On to `N[C@@H](COP(=O)(O)O[C@@H]1CCCO[C@@H]1COC(=O)CCc1ccccc1OCc1cccc(Oc2ccccc2)c1)C(=O)O`, for which the EC50 in [1] (read-out: EC50) is 140 nM; in [5] (read-out: EC50), more than 1000 nM. Besides, the maximal effect (Emax) in assay [6] came to 14.8%. The Intrinsic activity entry in assay [2] was “inactive”. Also, the result in [3] and in assay [9] was inactive. For the same compound, the result in [8] was Active. Also, the Ratio EC50 in the assay on HEK293-A stood at 100. The Emax entry in [4] is “inactive”.
Turning to `CCCCCCCCCCCOc1ccccc1CCC(=O)OC[C@H]1OCC=C[C@@H]1OP(=O)(O)OC[C@H](N)C(=O)O`, the EC50 entry in assay [1] (hek293-a) was “Not Active”; in assay [5] (read-out: EC50) it was 17 nM. The compound also showed an Intrinsic activity in assay [2] of 0.071. For the same compound, in [3], the result was Active. For the same compound, the Emax in assay [4] was determined as 7.6%.
Consider `CCCCCCCCCCCOc1ccccc1CCC(=O)OCc1ccccc1OP(=O)(O)OC[C@H](N)C(=O)O`, for which the EC50 in assay [1] (read-out: EC50) was 700 nM; in [5] (read-out: EC50) it was 45 nM. The figures for the maximum response (Emax) in assay [6] and in [4] were 5.9% and 5.8%, respectively. For the same compound, the Intrinsic activity in assay [2] is 0.02; in assay [7] it was 0.2. In addition, the outcome in assay [3] was Active.
Turning to `Cc1ccc(Oc2cccc(COc3ccccc3CCC(=O)O[C@@H]3CCCO[C@@H]3COP(=O)(O)OC[C@H](N)C(=O)O)c2)cc1`, the EC50 in [1] (read-out: EC50) is 77 nM; in [5] (hek293-a), “Not Active”. The compound further yielded an Emax in assay [6] of 16%. Moreover, the Intrinsic activity in [7] turned out to be 1.9. The result in assay [8] was Active.
